Assay results from ChEMBL document CHEMBL3124838, “Discovery of 6-aryl-azabenzimidazoles that inhibit the TBK1/IKK-ε kinases” (Bioorg Med Chem Lett, 2014).

Experiments:
[1] = biological target: T1, Serine/threonine-protein kinase TBK1 (Homo sapiens, UniProt Q9UHD2); assay: Inhibition of TBK1 in HEK293 cells after 4.5 hrs by ISRE-luciferase reporter gene assay in presence of poly I:C; format: cell-based
T1 sequence (Q9UHD2 whole entry): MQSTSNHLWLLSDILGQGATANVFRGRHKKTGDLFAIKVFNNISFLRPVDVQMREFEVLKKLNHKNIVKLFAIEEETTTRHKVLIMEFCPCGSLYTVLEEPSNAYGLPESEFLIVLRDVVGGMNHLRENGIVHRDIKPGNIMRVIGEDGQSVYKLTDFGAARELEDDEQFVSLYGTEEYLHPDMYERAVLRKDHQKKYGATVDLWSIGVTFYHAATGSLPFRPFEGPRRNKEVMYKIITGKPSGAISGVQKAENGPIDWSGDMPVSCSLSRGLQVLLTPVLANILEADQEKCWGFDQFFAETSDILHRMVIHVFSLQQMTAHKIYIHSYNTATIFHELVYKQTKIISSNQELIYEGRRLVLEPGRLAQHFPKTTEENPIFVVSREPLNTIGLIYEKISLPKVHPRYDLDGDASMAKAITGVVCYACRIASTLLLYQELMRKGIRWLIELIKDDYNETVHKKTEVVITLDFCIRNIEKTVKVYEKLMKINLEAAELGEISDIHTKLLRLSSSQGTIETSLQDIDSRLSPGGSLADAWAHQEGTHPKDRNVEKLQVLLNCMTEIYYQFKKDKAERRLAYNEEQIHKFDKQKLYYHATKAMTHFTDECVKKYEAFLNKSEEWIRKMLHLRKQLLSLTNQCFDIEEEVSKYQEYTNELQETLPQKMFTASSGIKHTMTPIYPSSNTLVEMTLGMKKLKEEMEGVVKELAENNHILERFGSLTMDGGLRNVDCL

Aurora kinase B = Aurora kinase B (Homo sapiens, UniProt Q96GD4); assay: Inhibition of aurora B (unknown origin)
[2] = biological target: Cyclin-dependent kinase 2 (Homo sapiens, UniProt P24941); assay: Inhibition of CDK2 (unknown origin)
[3] = biological target: T2, Inhibitor of nuclear factor kappa-B kinase subunit epsilon (Homo sapiens, UniProt Q14164); assay: Inhibition of IKK-epsilon (unknown origin) using 5FAM-AKELDQGSLCTpSFVGTLQ-NH2 as substrate by microfluidic mobility shift assay
T2 sequence (Q14164 whole entry): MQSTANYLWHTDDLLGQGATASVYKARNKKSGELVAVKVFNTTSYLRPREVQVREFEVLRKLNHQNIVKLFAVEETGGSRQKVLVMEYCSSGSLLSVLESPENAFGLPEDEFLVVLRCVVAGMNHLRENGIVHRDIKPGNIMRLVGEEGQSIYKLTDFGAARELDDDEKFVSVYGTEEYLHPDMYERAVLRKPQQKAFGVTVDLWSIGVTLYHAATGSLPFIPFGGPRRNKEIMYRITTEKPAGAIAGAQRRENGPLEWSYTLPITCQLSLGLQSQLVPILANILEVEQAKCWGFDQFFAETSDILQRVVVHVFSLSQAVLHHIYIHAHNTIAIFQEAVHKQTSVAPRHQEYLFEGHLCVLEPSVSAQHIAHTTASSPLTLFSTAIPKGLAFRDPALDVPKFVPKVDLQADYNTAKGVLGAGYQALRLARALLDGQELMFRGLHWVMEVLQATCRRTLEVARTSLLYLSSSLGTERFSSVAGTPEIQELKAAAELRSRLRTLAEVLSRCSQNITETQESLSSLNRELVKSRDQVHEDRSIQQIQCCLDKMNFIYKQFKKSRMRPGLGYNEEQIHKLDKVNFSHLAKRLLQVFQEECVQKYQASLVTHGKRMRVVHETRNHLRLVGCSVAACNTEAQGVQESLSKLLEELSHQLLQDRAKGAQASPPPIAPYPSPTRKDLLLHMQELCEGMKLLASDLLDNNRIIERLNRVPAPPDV
Procedure, shortened: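 Recombinant IKK-ε (4 nM) in HEPES buffer with 1.5 µM 5FAM-labelled peptide substrate, ATP at its K_M, and 10 mM MgCl2. The 10-point titration used half-log serial dilutions. Reactions ran at room temperature for a set time, were quenched with EDTA-containing HEPES, and were read by microfluidic mobility shift. Percent inhibition came from the ratio of phosphorylated to total peptide.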

[4] = biological target: T1, Serine/threonine-protein kinase TBK1; assay: Inhibition of recombinant full-length TBK1 (unknown origin) using CK1tide as substrate by microfluidic mobility shift assay

Aurora kinase B, sequence (Q96GD4 whole entry): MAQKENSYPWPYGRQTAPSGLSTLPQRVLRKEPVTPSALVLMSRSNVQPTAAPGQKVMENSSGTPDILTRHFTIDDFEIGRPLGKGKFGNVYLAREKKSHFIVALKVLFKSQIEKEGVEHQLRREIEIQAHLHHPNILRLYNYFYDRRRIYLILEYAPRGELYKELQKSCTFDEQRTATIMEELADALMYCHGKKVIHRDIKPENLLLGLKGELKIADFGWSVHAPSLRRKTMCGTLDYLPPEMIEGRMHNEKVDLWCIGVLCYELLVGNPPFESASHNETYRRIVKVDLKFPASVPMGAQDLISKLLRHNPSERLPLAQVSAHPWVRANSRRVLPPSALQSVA

SMILES | IC50 [1] [nM] | IC50 (Aurora kinase B) [nM] | IC50 [2] [nM] | IC50 [3] [nM] | IC50 [4] [nM]
COc1ccc(-c2nc3cc(-c4csc(C(=O)NCC(C)(C)CO)c4)cnc3[nH]2)cc1 | 136 | 1680 | > 30000 | 330 | 100
CNc1c(-c2ccc(C(=O)O)cc2)cnc2nc(-c3ccc(OC)cc3)[nH]c12 | – | – | – | – | 1800
COc1ccc(-c2nc3cc(-c4csc(C(N)=O)c4)cnc3[nH]2)cc1 | 268 | 2300 | 984 | 205 | 30
O=C(O)c1ccc(-c2cnc3nc(-c4ccc(OCCN5CCCCC5)cc4)[nH]c3c2)cc1 | – | – | – | – | 859
COc1cc2ncn(-c3cc(OCc4ccccc4S(C)(=O)=O)c(C#N)s3)c2cc1OC [GSK-319347A] | 72 | > 5320 | > 30000 | 469 | 93
COc1ccc(-c2nc3c(NCCCNC(=O)C4CCCC4)c(-c4nc(C(=O)NCC(C)C)cs4)cnc3[nH]2)cc1 | 128 | 2470 | > 30000 | 3230 | 388
CCC(C)CNC(=O)c1cc(-c2cnc3[nH]c(-c4ccc(OC)cc4)nc3c2)cs1 (stereo not given) | 89 | 2820 | > 30000 | 1090 | 219
CNC(=O)c1cc(-c2cnc3nc(-c4ccc(OC)cc4)[nH]c3c2)cs1 | 851 | – | – | 2560 | 203
COc1ccc(-c2nc3c(NCCCNC(=O)C4CCCC4)c(C(N)=S)cnc3[nH]2)cc1 | 165 | 889 | > 30000 | 448 | 46
COc1ccc(-c2nc3ncc(-c4ccc(C(=O)O)s4)cc3[nH]2)cc1 | > 30000 | – | – | 867 | 256
COc1ccc(-c2nc3c(NCCCNC(=O)C4CCCC4)c(-c4nc(C(=O)O)cs4)cnc3[nH]2)cc1 | 2170 | 299 | 13600 | 158 | 36
CNc1c(-c2ccc(C(=O)O)s2)cnc2[nH]c(-c3ccc(OC)cc3)nc12 | – | – | – | 3300 | 1040
COc1ccc(-c2nc3cc(-c4cc(C(=O)O)cs4)cnc3[nH]2)cc1 | > 30000 | – | – | 395 | 129
COc1ccc(-c2nc3cc(-c4csc(C#N)c4)cnc3[nH]2)cc1 | – | – | – | > 30000 | > 30000
COCCNC(=O)c1cc(-c2cnc3[nH]c(-c4ccc(OC)cc4)nc3c2)cs1 | 170 | 1380 | > 30000 | 412 | 98
COc1ccc(-c2nc3cc(-c4csc(C(C)=O)c4)cnc3[nH]2)cc1 | 1780 | 12100 | > 30000 | 6750 | 650
COc1ccc(-c2nc3ncc(-c4cc(C(=O)O)co4)cc3[nH]2)cc1 | > 30000 | – | – | 11600 | 1050
COc1ccc(-c2nc3c(OCCCNC(=O)C4CCCC4)c(-c4csc(C(=O)O)c4)cnc3[nH]2)cc1 | > 3000 | 1300 | > 30000 | 1100 | 460
COc1ccc(-c2nc3ncc(-c4csc(C(=O)O)c4)cc3[nH]2)cc1 | > 30000 | – | – | 114 | 49
COc1ccc(-c2nc3c(NCCCNC(=O)C4CCCC4)c(-c4nc(C(N)=O)cs4)cnc3[nH]2)cc1 | 7 | 284 | 1450 | 42 | 9
COc1ccc(-c2nc3c(OCCCNC(=O)C4CCCC4)c(Br)cnc3[nH]2)cc1 | – | 156 | > 30000 | > 30000 | 759
